Results from ChEMBL document CHEMBL5230177, “Inactivation of myostatin by photooxygenation using functionalized d-peptides” (RSC Med Chem, 2023).
pIC50: −log10 of the molar value. Calls of active or inactive are those of the source. The calls are words filed in the database; no cut-off is given here.

Experiments:
[1] = target: Growth/differentiation factor 8 (Homo sapiens) (UniProt O14793); assay: Photo-oxygenation of human recombinant Myostatin expressed in Escherichia coli cells assessed as oxygen adduct formation at 1 uM measured after photoirradiation for 30 mins using LED by MALDI-TOF-MS analysis
Outline: (§1)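 Myostatin stock (8 μM in 1 mM HCl) diluted to 1 μM in 10 mM phosphate, pH 7.4. Functionalized peptide (final 3 μM) or methylene blue (final 1 μM) added. Irradiated 30 min with 730 nm LED (14 mW) at room temperature. Then 50 mM DTT reduction (37 °C, 0.5 h), Lys-C digestion (1/20 w/w, 37 °C, 2.5 h), ZipTip desalting, MALDI-TOF MS of fragments.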

[2] = target: Amyloid-beta precursor protein (Homo sapiens) (UniProt P05067); assay: Photo-oxygenation of human Amyloid beta (1 to 42) assessed as oxygen adduct formation at 1 uM measured after photoirradiation for 30 mins using LED by MALDI-TOF-MS analysis
Outline: (§2)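 Aβ1-42 formed in situ from isopeptide stock (250 μM in 0.1% TFA, ultracentrifuged), diluted to 20 μM in 10 mM phosphate, pH 7.4. Functionalized peptide (final 3 μM) or methylene blue (final 1 μM) added. Irradiated with 730 nm LED (14 mW, 3–5 cm) at room temperature. Reduced with 50 mM DTT (37 °C, 0.5 h), Lys-C digested (1/20 w/w, 37 °C, 2.5 h), desalted, analysed by MALDI-TOF MS.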

[3] = Phototoxicity against human HEK293 cells assessed as cell viability at 3 uM photoirradiated for 30 mins using LED followed by incubation with compound for 24 hrs by WST-1 assay; type: toxicity, cell-based; settings: time 1470 min, read-out: Activity
Outline: (§3)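 HEK293 cells grown in DMEM with 10% FBS and non-essential amino acids at 37 °C, 5% CO2, seeded 2.0×10^4 cells/well. After 48 h, medium switched to serum- and phenol red-free DMEM containing 3 μM peptide or methylene blue. Cells irradiated with LED (λmax 730 nm, 30 min), then incubated 24 h. Viability read by WST-1; Student's t-test.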

[4] = target: T1, Growth/differentiation factor 8 (Homo sapiens, UniProt O14793); assay: Photo-oxygenation mediated inactivation of human recombinant Myostatin expressed in Escherichia coli cells photoirradiated for 30 mins using LED followed by incubation with luciferase reporter transfected HEK293 cells for 4 hrs by luciferase reporter gene assay
T1 sequence (O14793 whole entry): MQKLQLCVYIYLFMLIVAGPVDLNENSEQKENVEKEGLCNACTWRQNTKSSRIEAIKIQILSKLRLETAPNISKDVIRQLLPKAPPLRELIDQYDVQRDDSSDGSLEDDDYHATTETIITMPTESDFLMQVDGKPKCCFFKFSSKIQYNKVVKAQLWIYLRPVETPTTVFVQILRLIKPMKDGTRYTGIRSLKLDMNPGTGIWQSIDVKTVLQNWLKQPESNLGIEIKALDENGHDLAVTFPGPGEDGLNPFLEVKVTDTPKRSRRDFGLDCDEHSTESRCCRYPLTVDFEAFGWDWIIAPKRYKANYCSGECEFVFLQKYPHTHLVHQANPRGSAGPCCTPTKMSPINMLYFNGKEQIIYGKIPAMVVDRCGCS
Outline: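 Myostatin (1 μM in 10 mM phosphate, pH 7.4, with or without peptide) diluted in serum-free DMEM to 0.6 nM, irradiated at 730 nm for 30 min, then added to HEK293 cells. Cells were transfected 24 h with SBE-luc2P reporter plus TK-Renilla control, then held 8 h in serum/phenol red-free DMEM. Exposure 4 h, PBS wash, dual-luciferase read-out. Triplicate, mean ± s.d. (n = 3), Tukey's test.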

[5] = test system: trypsin (Sus scrofa); assay: Stability of the compound assessed as trypsin (porcine pancreas)-mediated drug degradation at 100 uM measured after 3 hrs by MALDI-TOF-MS analysis
[6] = test system: chymotrypsin (Bos taurus); assay: Stability of the compound assessed as chymotrypsin (bovine pancreas)-mediated drug degradation by measuring residual ratio at 100 uM measured after 1 hr by HPLC analysis
[7] = test system: chymotrypsin (Bos taurus); assay: Stability of the compound assessed as chymotrypsin (bovine pancreas)-mediated drug degradation by measuring cleavage at Tyr7-Ser8 residue at 100 uM measured for 3 hrs by MALDI-TOF-MS analysis
[8] = test system: chymotrypsin (Bos taurus); assay: Stability of the compound assessed as chymotrypsin (bovine pancreas)-mediated drug degradation by measuring cleavage at Leu21-Arg22 residue at 100 uM measured for 3 hrs by MALDI-TOF-MS analysis
[9] = target: Growth/differentiation factor 8 (Homo sapiens) (UniProt O14793); assay: Photo-oxygenation of human recombinant Myostatin expressed in Escherichia coli cells assessed as oxygen adduct formation in myostatin peak fragment 79-90 at 3 uM measured after photoirradiation for 30 mins using LED by MALDI-TOF-MS analysis; outline: as §1
[10] = target: Growth/differentiation factor 8 (Homo sapiens) (UniProt O14793); assay: Photo-oxygenation of human recombinant Myostatin expressed in Escherichia coli cells assessed as oxygen adduct formation in myostatin peak fragment 55-78 at 3 uM measured after photoirradiation for 30 mins using LED by MALDI-TOF-MS analysis; outline: as §1
[11] = target: Growth/differentiation factor 8 (Homo sapiens) (UniProt O14793); assay: Photo-oxygenation of human recombinant Myostatin expressed in Escherichia coli cells assessed as oxygen adduct formation in myostatin peak fragment 40-54 at 3 uM measured after photoirradiation for 30 mins using LED by MALDI-TOF-MS analysis; outline: as §1
[12] = target: Amyloid-beta precursor protein (Homo sapiens) (UniProt P05067); assay: Photo-oxygenation of human Amyloid beta (1 to 42) assessed as oxygen adduct formation at 3 uM measured after photoirradiation for 30 mins using LED by MALDI-TOF-MS analysis; outline: as §2
[13] = test system: HEK293; assay: Phototoxicity against human HEK293 cells assessed as reduction in cell viability at 3 uM photoirradiated for 30 mins using LED followed by incubation with compound for 24 hrs by WST-1 assay; type: toxicity, cell-based; settings: hek293, 24.5 h, time 1470 min; outline: as §3
[14] = test system: HEK293; assay: Cytotoxicity against human HEK293 cells assessed as reduction in cell viability at 3 uM incubated for 24 hrs by WST-1 assay; type: toxicity, cell-based; settings: hek293, 24 h
[15] = target: Growth/differentiation factor 8 (Homo sapiens) (UniProt O14793); assay: Inactivation of human recombinant Myostatin expressed in Escherichia coli cells at 300 nM incubated with luciferase reporter transfected HEK293 cells for 4 hrs by luciferase reporter gene assay

Chain of Amyloid-beta precursor protein (Homo sapiens) (P05067 whole entry): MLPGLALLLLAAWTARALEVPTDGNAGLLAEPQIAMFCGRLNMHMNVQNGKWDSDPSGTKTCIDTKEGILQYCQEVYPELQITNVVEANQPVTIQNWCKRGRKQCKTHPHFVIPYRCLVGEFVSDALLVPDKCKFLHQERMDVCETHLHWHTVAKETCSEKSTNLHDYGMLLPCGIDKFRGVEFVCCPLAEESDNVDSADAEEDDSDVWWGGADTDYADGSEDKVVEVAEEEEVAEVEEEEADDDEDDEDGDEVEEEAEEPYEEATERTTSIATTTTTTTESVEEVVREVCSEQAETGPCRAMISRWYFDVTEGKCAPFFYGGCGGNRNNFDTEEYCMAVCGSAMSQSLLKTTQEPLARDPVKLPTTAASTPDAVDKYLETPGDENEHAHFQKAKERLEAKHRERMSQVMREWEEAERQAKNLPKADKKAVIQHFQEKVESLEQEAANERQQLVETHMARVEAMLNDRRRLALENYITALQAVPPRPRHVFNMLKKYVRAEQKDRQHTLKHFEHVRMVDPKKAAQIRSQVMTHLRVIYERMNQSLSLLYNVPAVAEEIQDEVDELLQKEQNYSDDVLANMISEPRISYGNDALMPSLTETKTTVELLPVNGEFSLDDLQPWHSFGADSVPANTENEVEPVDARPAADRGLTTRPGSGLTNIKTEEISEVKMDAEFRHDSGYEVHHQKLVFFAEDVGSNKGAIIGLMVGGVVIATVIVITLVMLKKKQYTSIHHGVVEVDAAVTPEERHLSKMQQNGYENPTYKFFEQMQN

SMILES	Activity [9]	Activity [10]	Activity [11]	Activity [12]	Activity [13]	also measured
CN(C)c1ccc2nc3ccc(=[N+](C)C)cc-3sc2c1 [METHYLENE BLUE ANHYDROUS]						Activity [1]: Active; Activity [2]: Active; viability at 24.5 h, 3 µM [3]: 21%
CC[C@H](C)[C@H](NC(=O)[C@H](C)NC(=O)[C@H](CCC(=O)O)NC(=O)[C@@H](NC(=O)[C@H](CCCNC(=N)N)NC(=O)[C@H](CO)NC(=O)[C@H](Cc1ccc(O)cc1)NC(=O)[C@H](CCCNC(=N)N)NC(=O)[C@@H](NC(=O)[C@H](CC(N)=O)NC(=O)[C@H](CCC(N)=O)NC(=O)[C@H](CCCNC(=N)N)NC(=O)CC(c1ccccc1)c1ccccc1)[C@@H](C)O)[C@@H](C)CC)C(=O)N[C@@H](CCCCN)C(=O)N[C@H](C(=O)N[C@@H](Cc1cn(CCN2CCCc3cc(/C=C/C4=C(Br)C(/C=C/c5cc6c7c(c5)CCCN7CCC6)=[O+][B-](F)(C(F)(F)F)O4)ccc32)nn1)C(=O)N[C@H](C(=O)N[C@@H](CC(C)C)C(=O)N[C@@H](CO)C(=O)N[C@@H](CCCCN)C(=O)N[C@@H](CC(C)C)C(=O)N[C@@H](CCCNC(=N)N)C(=O)N[C@@H](CC(C)C)C(=O)O)[C@@H](C)CC)[C@@H](C)CC (stereo not given in full)						pIC50 [4]: 8.68; Stability [5]: Unstable; remaining at 1 h, 100 µM [6]: 13%; Stability [7]: Unstable; Stability [8]: Unstable
CC[C@@H](C)[C@@H](NC(=O)[C@@H](CCCNC(=N)N)NC(=O)[C@@H](CCc1ccccc1)NC(=O)[C@H](NC(=O)[C@@H](CCCCN)NC(=O)[C@H](NC(=O)[C@@H](CCCNC(=N)N)NC(=O)[C@H](NC(=O)[C@@H](Cc1ccc2ccccc2c1)NC(=O)[C@@H](CCCNC(=N)N)NC(=O)[C@@H](Cc1cn(CCN2CCCc3cc(/C=C/C4=C(Br)C(/C=C/c5cc6c7c(c5)CCCN7CCC6)=[O+][B-](F)(C(F)(F)F)O4)ccc32)nn1)NC(=O)[C@H](NC(=O)[C@@H](CCCNC(=N)N)NC(=O)[C@H](N)CC(C)C)C1CCCCC1)[C@H](C)CC)C1CCCCC1)[C@H](C)CC)C(=O)N[C@H](Cc1ccc(O)cc1)C(=O)N[C@H](CCc1ccccc1)C(N)=O (stereo not given in full)	Active	Active	inactive	inactive	Non-Toxic	
CC[C@@H](C)[C@@H](NC(=O)[C@@H](CCCNC(=N)N)NC(=O)[C@@H](CCc1ccccc1)NC(=O)[C@H](NC(=O)[C@@H](CCCCN)NC(=O)[C@H](NC(=O)[C@@H](CCCNC(=N)N)NC(=O)[C@H](NC(=O)[C@@H](Cc1ccc2ccccc2c1)NC(=O)[C@@H](CCCNC(=N)N)NC(=O)[C@@H](CCCCN)NC(=O)[C@H](NC(=O)[C@@H](CCCNC(=N)N)NC(=O)[C@H](N)CC(C)C)C1CCCCC1)[C@H](C)CC)C1CCCCC1)[C@H](C)CC)C(=O)N[C@H](Cc1ccc(O)cc1)C(=O)N[C@H](Cc1cn(CCN2CCCc3cc(/C=C/C4=C(Br)C(/C=C/c5cc6c7c(c5)CCCN7CCC6)=[O+][B-](F)(C(F)(F)F)O4)ccc32)nn1)C(N)=O (stereo not given in full)	Active	Active	inactive	inactive	Non-Toxic	
CC[C@@H](C)[C@@H](NC(=O)[C@@H](CCCNC(=N)N)NC(=O)[C@@H](CCc1ccccc1)NC(=O)[C@H](NC(=O)[C@@H](CCCCN)NC(=O)[C@H](NC(=O)[C@@H](Cc1cn(CCN2CCCc3cc(/C=C/C4=C(Br)C(/C=C/c5cc6c7c(c5)CCCN7CCC6)=[O+][B-](F)(C(F)(F)F)O4)ccc32)nn1)NC(=O)[C@H](NC(=O)[C@@H](Cc1ccc2ccccc2c1)NC(=O)[C@@H](CCCNC(=N)N)NC(=O)[C@@H](CCCCN)NC(=O)[C@H](NC(=O)[C@@H](CCCNC(=N)N)NC(=O)[C@H](N)CC(C)C)C1CCCCC1)[C@H](C)CC)C1CCCCC1)[C@H](C)CC)C(=O)N[C@H](Cc1ccc(O)cc1)C(=O)N[C@H](CCc1ccccc1)C(N)=O (stereo not given in full)	Active	Active	inactive	inactive	Non-Toxic	
CN(C)c1ccc2nc3ccc(N(C)C)cc3[s+]c2c1.[Cl-] [METHYLENE BLUE ANHYDROUS]						Activity [14]: Non-Toxic
CC[C@@H](C)[C@@H](NC(=O)[C@@H](CCCNC(=N)N)NC(=O)[C@@H](CCc1ccccc1)NC(=O)[C@H](NC(=O)[C@@H](CCCCN)NC(=O)[C@H](NC(=O)[C@@H](CCCNC(=N)N)NC(=O)[C@H](NC(=O)[C@@H](Cc1ccc2ccccc2c1)NC(=O)[C@@H](CCCNC(=N)N)NC(=O)[C@@H](CCCCN)NC(=O)[C@H](NC(=O)[C@@H](CCCNC(=N)N)NC(=O)[C@H](N)CC(C)C)C1CCCCC1)[C@H](C)CC)C1CCCCC1)[C@H](C)CC)C(=O)N[C@H](Cc1ccc(O)cc1)C(=O)N[C@H](CCc1ccccc1)C(N)=O						inhibition [15]: Active
CC[C@@H](C)[C@@H](NC(=O)[C@@H](Cc1cn(CCN2CCCc3cc(/C=C/C4=C(Br)C(/C=C/c5cc6c7c(c5)CCCN7CCC6)=[O+][B-](F)(C(F)(F)F)O4)ccc32)nn1)NC(=O)[C@@H](CCc1ccccc1)NC(=O)[C@H](NC(=O)[C@@H](CCCCN)NC(=O)[C@H](NC(=O)[C@@H](CCCNC(=N)N)NC(=O)[C@H](NC(=O)[C@@H](Cc1ccc2ccccc2c1)NC(=O)[C@@H](CCCNC(=N)N)NC(=O)[C@@H](CCCCN)NC(=O)[C@H](NC(=O)[C@@H](CCCNC(=N)N)NC(=O)[C@H](N)CC(C)C)C1CCCCC1)[C@H](C)CC)C1CCCCC1)[C@H](C)CC)C(=O)N[C@H](Cc1ccc(O)cc1)C(=O)N[C@H](CCc1ccccc1)C(N)=O (stereo not given in full)	Active	Active	inactive	inactive	Non-Toxic	
